These results are taken from PubChem BioAssay AID651572 (The Scripps Research Institute Molecular Screening Center, 2012).

Screen size: about 360,000 compounds; about 950 (0.26%) were called active. This is one part of a sample in which actives are shown more often than they occur. Unmarked numbers belong to inactive results.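 Rule for the calls: active = inhibition above a per-plate limit, mean inhibition of low control wells plus 3 SD (cut at about 25% in these data); inactive = the rest.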

The term inhibition denotes the relative decrease from the control value, in per cent.

ADP-ribosylation factor GTPase-activating protein 1 (Rattus norvegicus), sequence (Q62848 1-136 limits assumed): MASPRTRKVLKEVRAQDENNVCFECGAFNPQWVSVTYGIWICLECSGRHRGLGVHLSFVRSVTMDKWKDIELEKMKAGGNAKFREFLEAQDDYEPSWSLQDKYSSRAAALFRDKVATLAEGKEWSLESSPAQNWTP

The target of this assay is ADP-ribosylation factor GTPase-activating protein 1 (Rattus norvegicus) (UniProt Q62848). The experiment in a line: blockers of ARFGAP1-stimulated ARF1 GTP hydrolysis – biochemical, fluorescence polarization, GDP tracer, primary screen (AID 651572).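 Note: 0% = DMSO wells with enzyme and 100% = wells lacking Arfgap1.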 The settings on record: GDP FP detection, at 16.5 µM, hits give high values. Summed up:
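material = rat Arfgap1 catalytic domain, aa 1-136 | also added = human ARF1(Δ1-17)-GTP substrate | compound dosing = one concentration, 16.5 µM, DMSO 1.26% | times = GTP hydrolysis reaction 2 h at 25 °C | measured by = FP, GDP Alexa 633 tracer displaced from anti-GDP antibody, 620/688 nm | evaluation = percent inhibition of Arfgap1-stimulated GTP hydrolysis | replication = single well per compound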
Background: Polarisation of emitted light reports the rotation of a fluorescent probe.
For `COc1cccc(CNc2nc(C(F)(F)F)nc3ccccc23)c1`, the inhibition is 27.8% (active).

For `NC(=O)c1ncn([C@@H]2O[C@H](C(=O)O)[C@@H](O)[C@H]2O)n1`, the inhibition was -10.5%. Regarding `CCCc1nc2oc3c(OCC)ncnc3c2c2c1COC(C)(C)C2`, the inhibition was 16.9%.

Turning to `CCOc1ccc(C(=O)Nc2cccc(SC)c2)cc1`, the inhibition was 2.92%. For the compound `COC(=O)[C@]12C[C@H](CC(=O)NCCCCc3ccccc3)C(=O)N(Cc3ccc4c(c3)OCO4)C1=C[C@H](C(C)(C)C)O[C@@H]2C`, the inhibition was 2.49%. Consider `O=C(NCc1ccccc1)[C@H]1CCCN1C(=O)[C@H]1CCCN1C(=O)N1CCOCC1`, for which the inhibition is -1.77%. The result for `CCCN(CC(=O)Nc1ccccc1C)C(=O)c1ccc2[nH]c3c(c2c1)CC(C)CC3` (configuration not stated) reads 11.3%; that for `C=CC[C@]12C[C@@]3(O[C@H](c4ccc(C(F)(F)F)cc4)N=C3C[C@H](c3ccc(OC)cc3)[C@H]1C)N(C1CCN(Cc3ccccc3)CC1)C2=O`, 4.67%; that for `Cc1ccc2nc(-c3ccc(CN4CCC(n5cc(-c6ccccc6)[nH]c5=O)CC4)cc3)c(-c3ccccc3)nc2c1`, 8.03%.

On to `CCOC(=O)c1ccc(NC(=O)c2c(N)n(C)c(=O)[nH]c2=O)cc1`, for which the inhibition is 11%. As to `COc1cccc(CNc2ncc(-c3ccccc3)n2C)c1`, the inhibition was -4.8%. To `O=C(O)CSCc1ccc(C(=O)O)o1` belongs 25.2% (active); to `COc1cccc(NC(=O)N(C)C[C@@H]2OCc3cn(nn3)CCCC(=O)N([C@@H](C)CO)C[C@H]2C)c1`, 2.11%; to `Cc1nc(NC(=O)C(C)(C)C)sc1[N+](=O)[O-]`, -3.35%.

With `OC(COc1ccc(CN2CCSCC2)cc1)CN1CCCCC1` (configuration not stated), the inhibition is -6.07%. The result for `NC(c1csc(NC(=O)Nc2cccc(C(F)(F)F)c2)n1)C1CCCCC1` (configuration not stated) reads 10.7%; that for `COc1ccccc1C(=O)N1O[C@]23C=C[C@]14C[C@@H](O)CC[C@]4(C)C2CC[C@]1(C)[C@@H]([C@H](C)/C=C/[C@H](C)C(C)C)CC[C@H]13` (some centres not stated), -2.43%; that for `CC(C)(C)C(c1nc2ccccc2[nH]1)n1c(Cc2csc3ccccc23)nc2ccccc21` (configuration not stated), 0.81%.

As for `CCn1c(SCc2cc(=O)n3ccsc3n2)nc2ccccc21`, the inhibition was 26.2% (active). Regarding `Nc1ncnc2c1ncn2C1OC(CO)CC1O` (configuration not stated), the inhibition is 3.3%. The result for `CC1CCc2[nH]c3ccc(C(=O)N(C)CC(=O)Nc4cccc(F)c4)cc3c2C1` (configuration not stated) reads 28% (active). The result for `O=C(N[C@H](C(=O)N1CCC[C@H]1C(=O)NCCc1ccccc1Cl)c1ccccc1)c1ccccc1` reads 0.74%.
